In article PMC3731742 (Journal of biomolecular screening, 2011):
pIC50: −log10 of the molar value. Several values for one entry are separate records, joined by “and”; a condition that tells them apart may be missing. Equal entries are not always repeated. Where two headings read alike, the source gives them in different places.

Key:
[1] = tested on: Phosphopantetheinyl transferase; conditions: PubChem; cited from earlier work
[2] = tested on: Microtubule-associated protein tau; conditions: PubChem, tau aggregation; cited from earlier work
Mint1 = conditions: PubChem; cited from earlier work
[3] = tested on: Nuclear receptor ROR-gamma; conditions: PubChem; cited from earlier work
[4] = tested on: TAg-dependent DNA replication; assay: TAg-dependent DNA replication assay; assay type: biochemical, SV40; conditions: HeLa cell lysate, radiolabelled nucleotides
Outline: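 TAg recruits replication machinery from HeLa cell lysate to copy a reporter plasmid carrying the SV40 origin, incorporating trace radiolabelled nucleotides over time. Test compound added at 30, 100 and 300 µM.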

SV40 virus = assay: Cytoprotection assay with SV40 virus in BSC-40 cells; assay type: cell-based; conditions: 50 μM, BSC-40 cells + SV40, 120 h
[5] = tested on: Hydroxyprostaglandin dehydrogenase 15-(NAD) isoform 1; conditions: PubChem; cited from earlier work
Aldehyde dehydrogenase 1 = conditions: PubChem; cited from earlier work
[6] = target: SV40 large T antigen ATPase activity (Simian virus 40, UniProt P03070); assay: SV40 TAg ATPase primary assay; assay type: biochemical; conditions: 1% DMSO; for pIC50: 1536-well, ADP Hunter, 1 mM ATP
Outline: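 Purified TAg (10.8 ng/well, added from 14.4 ng/µL) in 100 mM Tris-HCl pH 7.4, 20 mM KCl, 6 mM MgCl2, 0.1 mg/mL BSA; control added before enzyme, preincubated 30 min ambient; 5 mM ATP stock added, 120 min ambient; 1.25 µL reaction. ADP Hunter fluorescence, ex/em 530/590 nm bottom read. % inhibition normalized to median enzyme control and high-dose control wells.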

BSC-40 cells = assay: Cytotoxicity in BSC-40 cells; assay type: cell-based, African green monkey; conditions: cells + compound only, 5 days
[7] = Compound aggregation in steady-state ATP assays; assay type: physicochemical; conditions: 20-μL steady-state ATP assay; previously observed in the laboratory
TAg = conditions: read-out: IC50 for MAL2-11B; ref 21 (Huryn et al.); cited from earlier work

SV40 large T antigen ATPase activity, sequence (P03070 whole entry): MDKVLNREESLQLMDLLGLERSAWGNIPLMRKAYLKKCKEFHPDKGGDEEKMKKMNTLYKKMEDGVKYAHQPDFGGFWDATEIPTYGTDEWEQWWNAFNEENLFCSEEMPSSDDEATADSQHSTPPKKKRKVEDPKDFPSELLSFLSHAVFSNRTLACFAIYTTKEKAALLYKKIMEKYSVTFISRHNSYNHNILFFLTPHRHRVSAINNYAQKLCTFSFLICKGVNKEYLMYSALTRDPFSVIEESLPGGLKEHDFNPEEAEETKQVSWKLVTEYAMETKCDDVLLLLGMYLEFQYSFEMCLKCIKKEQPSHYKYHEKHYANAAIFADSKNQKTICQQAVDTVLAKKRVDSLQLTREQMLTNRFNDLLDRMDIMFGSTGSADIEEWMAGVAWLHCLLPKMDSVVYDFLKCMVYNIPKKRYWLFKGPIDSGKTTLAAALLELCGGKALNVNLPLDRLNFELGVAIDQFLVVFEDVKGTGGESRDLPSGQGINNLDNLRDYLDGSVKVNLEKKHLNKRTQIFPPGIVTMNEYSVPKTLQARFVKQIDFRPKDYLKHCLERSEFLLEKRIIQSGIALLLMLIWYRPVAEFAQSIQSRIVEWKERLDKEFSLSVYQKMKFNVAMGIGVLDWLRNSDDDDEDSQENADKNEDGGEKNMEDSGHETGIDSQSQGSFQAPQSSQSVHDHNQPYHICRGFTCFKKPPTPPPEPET

SMILES | identified as hit (inhibitor) against target [1] | identified as hit (inhibitor) against target [2] | identified as hit (inhibitor) against target (Mint1) | identified as hit (inhibitor) against target [3] | effect on TAg-dependent DNA replication at 300 μM [4] | identified as hit (inhibitor) against target [5] | identified as hit (inhibitor) against target (Aldehyde dehydrogenase 1) | also measured
Cc1cc(C)c2c(=O)n(CC(=O)Nc3cccc(Cl)c3C)sc2n1 [SID 85281218] | Phosphopantetheinyl transferase | Microtubule-associated protein tau | Mint1 | Nuclear receptor ROR-gamma |  |  |  | 
ClC(Cl)(c1nnnn1-c1ccccc1)c1nnnn1-c1ccccc1 [SID 85281215] | Phosphopantetheinyl transferase | Microtubule-associated protein tau | Mint1 | Nuclear receptor ROR-gamma | DNA replication was absent | Hydroxyprostaglandin dehydrogenase 15-(NAD) isoform 1 | Aldehyde dehydrogenase 1 | sustained cell viability in the cytoprotection assay (SV40 virus): 16%
Nc1nc2ccc(S(=O)(=O)N3CCCCC3)cc2s1 [SID 85281217] | Phosphopantetheinyl transferase | Microtubule-associated protein tau | Mint1 |  |  | Hydroxyprostaglandin dehydrogenase 15-(NAD) isoform 1 | Aldehyde dehydrogenase 1 | 
CC(C)(c1ccc(O)cc1)c1ccc(O)cc1 [SID 92277586, Bisphenol A] |  |  |  |  | complete inhibition |  |  | pIC50 ([6]; IC50, inhibition of TAg ATPase activity in the primary assay): 4.39 and 4.38; effect on TAg-dependent DNA replication at 100 μM ([4]; 100 μM): some inhibition; TC50 (50% toxic concentration) (BSC-40 cells): 7.94 µM
CC1=C(C(=O)OCc2ccccc2)C(c2ccc(-c3ccccc3)cc2)NC(=O)N1CCCCCC(=O)O (stereo not shown) [MAL2-11B, reference compound] |  |  |  |  |  |  |  | inhibition of TAg activity ([6]; MAL2-11B at 100 μM final, average): 80%; pIC50 ([6]; read-out: IC50, inhibition of TAg ATPase activity in the primary assay): 4.71; final concentration at which compound aggregation was observed [7]: > 300 µM; pIC50 (TAg): 4.30
